# Laboratory results taken from ChEMBL document CHEMBL4480404, “Discovery of Lipophilic Bisphosphonates That Target Bacterial Cell Wall and Quinone Biosynthesis” (J Med Chem, 2019).
# Active and inactive are the calls of the source. The calls are words filed in the database; no cut-off is given here.
# Key:
# [1] = Growth inhibition of HEK293 cells after 24 hrs by MTT assay; type: cell-based; details: human, read-out: ED50
# Method in brief: (§1)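 HEK293 cells in DMEM (4.5 g/L glucose) with 10% FBS and 1% penicillin-streptomycin, seeded at 10⁵ cells/mL. Inhibitor from 10 mM stock diluted threefold across 10 wells; 37 °C for 24 or 96 h.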
# [2] = Lipophilicity, log D of the compound at pH 7.4; type: physicochemical; details: buffer
# Candida albicans = experiment: microbe, parasite or virus in culture; type: functional; details: CAI-4, 12 h, read-out: ED50 (the source's name)
# Staphylococcus aureus = experiment: Antibacterial activity against Staphylococcus aureus Newman after 12 hrs; type: functional; details: read-out: ED50 (the source's name)
# Method in brief: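 Log-phase S. aureus culture in tryptic soy broth (OD600 ~0.3, then diluted 500-fold). Inhibitors two-fold serially diluted across 12 wells from a 100 µM–1 mM start; 37 °C, 200 rpm, 12 h; OD600 read for growth inhibition.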
# Bacillus subtilis [3] = experiment: Antibacterial activity against Bacillus subtilis (Ehrenberg) Cohn ATCC 6051 after 12 hrs; type: functional; details: (Ehrenberg) Cohn ATCC 6051, 12 h, read-out: ED50 (the source's name)
# Method in brief: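 Log-phase LB culture (grown to OD600 ~0.3, then diluted 500-fold) exposed to two-fold serial dilutions of inhibitor starting at 100 µM–1 mM across 12 wells; 37 °C, 200 rpm shaking, 12 h. OD600 read and ED50 fitted; duplicate or triplicate.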
# Bacillus anthracis = experiment: Antibacterial activity against Bacillus anthracis Sterne after 12 hrs; type: functional; details: read-out: ED50 (the source's name)
# Bacillus subtilis [4] = experiment: Antibacterial activity against Bacillus subtilis (Ehrenberg) Cohn ATCC 6051 in absence of fetal bovine serum after 12 hrs; type: functional; details: (Ehrenberg) Cohn ATCC 6051, 12 h, read-out: ED50 (the source's name)
# Method in brief: (§2)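 Log-phase B. subtilis diluted 500-fold into LB containing 0%, 4% or 10% fetal bovine serum. Inhibitor threefold serially diluted across 12 wells from a 100 µM–1 mM start; incubated 12 h at 37 °C with 200 rpm shaking; growth inhibition by OD600.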
# Bacillus subtilis [5] = experiment: Antibacterial activity against Bacillus subtilis (Ehrenberg) Cohn ATCC 6051 in presence of 10% fetal bovine serum after 12 hrs; type: functional; details: (Ehrenberg) Cohn ATCC 6051, 12 h, read-out: ED50 (the source's name); method in brief: as §2
# [6] = Binding affinity to Staphylococcus aureus HepPPS
# [7] = Growth inhibition of HEK293 cells after 96 hrs by MTT assay; type: cell-based; details: human, read-out: ED50; method in brief: as §1
# [8] = system: Mycolicibacterium smegmatis; experiment: Antibacterial activity against Mycobacterium smegmatis MC2 155 ATCC 700084 after 48 hrs; type: functional; details: MC2 155 ATCC 700084, 48 h, read-out: ED50 (the source's name)
# Method in brief: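 Culture grown 36–48 h, diluted 1000-fold in Middlebrook 7H9 with 10% ADC, 0.5% glycerol, 0.05% Tween 80; inhibitors started at 100 µM–1 mM, threefold serial dilution across 10 wells; 37 °C, 200 rpm, 48 h; OD600 read-out.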
# Bacillus subtilis [9] = experiment: Antibacterial activity against Bacillus subtilis (Ehrenberg) Cohn ATCC 6051 assessed as growth inhibition in presence of HMBPP after 12 hrs; type: functional, organism-based; details: (Ehrenberg) Cohn ATCC 6051, 12 h
# Method in brief: (§3)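 Rescue format: log-phase B. subtilis in LB with rescue agent(s) at 50 µM each, alone or as pairwise combinations of UP, MK-4, FPP or HMBPP. Inhibitor diluted threefold across 12 wells from a 100 µM–1 mM start; 37 °C, 200 rpm, 12 h. Growth inhibition read as OD600; ED50-based fold-rescue; duplicate.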
# Bacillus subtilis [10] = experiment: Antibacterial activity against Bacillus subtilis (Ehrenberg) Cohn ATCC 6051 assessed as growth inhibition in presence of FPP after 12 hrs; type: functional, organism-based; details: (Ehrenberg) Cohn ATCC 6051, 12 h; method in brief: as §3
# Bacillus subtilis [11] = experiment: Antibacterial activity against Bacillus subtilis (Ehrenberg) Cohn ATCC 6051 assessed as growth inhibition in presence of FPP and UP after 12 hrs; type: functional, organism-based; details: (Ehrenberg) Cohn ATCC 6051, 12 h; method in brief: as §3
# Bacillus subtilis [12] = experiment: Antibacterial activity against Bacillus subtilis (Ehrenberg) Cohn ATCC 6051 assessed as growth inhibition in presence of HMBPP and MK4 after 12 hrs; type: functional, organism-based; details: (Ehrenberg) Cohn ATCC 6051, 12 h; method in brief: as §3
# Clostridioides difficile [13] = experiment: Antibacterial activity against Clostridioides difficile ATCC 43255 after 48 hrs; type: functional; details: ATCC 43255, 48 h
# Method in brief: (§4)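 Grown anaerobically 48 h at 37 °C on brain heart infusion agar supplemented with yeast extract, L-cysteine, vitamin K1 and hemin. Inoculum set to a 0.5 McFarland standard, then diluted in supplemented BHI broth to ~5 × 10^5 CFU/mL. Broth dilution over 64–0.5 μM, incubated anaerobically 48 h at 37 °C. MIC read visually as lowest concentration inhibiting growth.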
# Clostridioides difficile [14] = experiment: Antibacterial activity against Clostridioides difficile ATCC 1870 after 48 hrs; type: functional; details: ATCC 1870, 48 h; method in brief: as §4
# [15] = target: T1, Farnesyl pyrophosphate synthase (Homo sapiens, UniProt P14324); experiment: Inhibition of human FPPS using IPP and GPP as substrate
# T1 sequence (P14324 whole entry): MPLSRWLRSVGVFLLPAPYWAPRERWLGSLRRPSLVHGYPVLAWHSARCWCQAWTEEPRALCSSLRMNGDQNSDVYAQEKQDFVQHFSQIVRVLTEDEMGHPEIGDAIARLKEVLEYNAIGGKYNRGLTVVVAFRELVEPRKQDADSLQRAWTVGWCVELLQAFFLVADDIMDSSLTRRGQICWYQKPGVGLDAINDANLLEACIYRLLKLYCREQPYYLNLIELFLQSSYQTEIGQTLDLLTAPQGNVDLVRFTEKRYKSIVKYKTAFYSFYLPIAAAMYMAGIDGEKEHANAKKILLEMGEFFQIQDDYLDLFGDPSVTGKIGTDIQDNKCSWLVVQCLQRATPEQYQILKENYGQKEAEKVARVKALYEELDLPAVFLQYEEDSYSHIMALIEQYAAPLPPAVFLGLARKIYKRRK
# Method in brief: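 Expressed HsFPPS at 0.15 μM with 50 μM IPP and 50 μM GPP, 25°C, in 20 mM HEPES pH 7.5, 150 mM NaCl, 500 μM MgCl2. Enzyme preincubated 30 min at room temperature with serially diluted compound. Continuous MESG/PNP phosphate-release read-out, with pyrophosphatase added. At least 3 runs on different days; pooled data fitted by nonlinear regression for IC50.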
# [16] = target: T1, Farnesyl pyrophosphate synthase; experiment: Inhibition of human FPPS using IPP and GPP
# Bacillus subtilis [17] = experiment: Antibacterial activity against Bacillus subtilis (Ehrenberg) Cohn ATCC 6051 assessed as growth inhibition in presence of MK7 after 12 hrs; type: functional, organism-based
# Bacillus subtilis [18] = experiment: Antibacterial activity against Bacillus subtilis (Ehrenberg) Cohn ATCC 6051 assessed as growth inhibition in presence of decaprenyl phosphate after 12 hrs; type: functional, organism-based
# [19] = Inhibition of Escherichia coli OPPS using IPP as substrate
smiles,measurement,setting,value
CC(C)CCCC(C)CCOc1cc(NCC(P(=O)(O)O)P(=O)(O)O)ccn1 (stereo not given),GI50 at 24 h,[1],1200 µM
same,logD,[2]; read-out: logD,-3.1
CCCCCCCCCCCCCc1ccc[n+](CC(P(=O)([O-])O)P(=O)(O)O)c1 (stereo not given),GI50 at 24 h,[1],48 µM
same,logD,[2]; read-out: logD,-3.65
CC(C)CCCC(C)CCOc1cccc(NCC(P(=O)(O)O)P(=O)(O)O)n1 (stereo not given),logD,[2]; read-out: logD,-2.24
O=P(O)(O)C(O)(Cc1cccc(-c2cccc3c2oc2ccccc23)c1)P(=O)(O)O,EC50,Candida albicans,> 50 µg/mL
CC(C)CCCC(C)CCNc1ccc[n+](CC(P(=O)([O-])O)P(=O)(O)O)c1 (stereo not given),GI50 at 24 h,[1],440 µM
O=P([O-])(O)C(Cn1cc[n+](CCCc2ccc(F)c(F)c2)c1)P(=O)(O)O (stereo not given),EC50,Staphylococcus aureus,30 µg/mL
same,EC50,Bacillus subtilis [3],> 100 µg/mL
same,EC50,Bacillus anthracis,> 100 µg/mL
same,EC50,Candida albicans,2 µg/mL
same,GI50 at 24 h,[1],600 µM
same,EC50,Bacillus subtilis [4],26 µg/mL
same,EC50,Bacillus subtilis [5],38 µg/mL
CC(C)=CCC/C(C)=C/CC/C(C)=C/COP(=O)(O)OP(=O)(O)O [FARNESYL DIPHOSPHATE],Kd,[6],35 µM
CC(C)CCCC(C)CCCc1cc[n+](CC(P(=O)([O-])O)P(=O)(O)O)cc1 (stereo not given),GI50 at 24 h,[1],700 µM
same,EC50,Bacillus subtilis [4],2.3 µg/mL
same,EC50,Bacillus subtilis [5],78 µg/mL
same,GI50 at 96 h,[7],> 1000 µM
same,logD,[2],-4.71
CC(C)CCCC(C)CCOc1ccnc(NC(P(=O)(O)O)P(=O)(O)O)c1 (stereo not given),GI50 at 24 h,[1],1300 µM
same,logD,[2]; read-out: logD,-1.63
CC(C)CCCC(C)CCCc1cccc(NCC(P(=O)(O)O)P(=O)(O)O)n1 (stereo not given),EC50,Staphylococcus aureus,73 µM
same,EC50,Bacillus subtilis [3],60 µM
same,EC50,[8],210 µM
same,EC50,Bacillus anthracis,6.9 µM
same,GI50 at 24 h,[1],1100 µM
same,logD,[2]; read-out: logD,-2
CC(C)CCCC(C)CCOc1ccc[n+](CC(P(=O)([O-])O)P(=O)(O)O)c1 (stereo not given),GI50 at 24 h,[1],620 µM
same,IC50,Bacillus subtilis [9],2.1 µg/mL
same,IC50,Bacillus subtilis [10],3.5 µg/mL
same,IC50,Bacillus subtilis [11],8.9 µg/mL
same,IC50,Bacillus subtilis [12],8.9 µg/mL
same,MIC,Clostridioides difficile [13],6.8 µg/mL
same,MIC,Clostridioides difficile [14],6.8 µg/mL
same,EC50,Bacillus subtilis [4],1 µg/mL
same,EC50,Bacillus subtilis [5],1.7 µg/mL
same,GI50 at 96 h,[7],76 µM
same,IC50,[15],0.23 µM
same,IC50,[16],0.23 µM
same,Activity,Bacillus subtilis [17],Active
same,Activity,Bacillus subtilis [18],Active
CC(C)CCCC(C)CCOc1cc[n+](CC(P(=O)([O-])O)P(=O)(O)O)cc1 (stereo not given),GI50 at 24 h,[1],≥ 1000 µM
same,EC50,Bacillus subtilis [4],5.7 µg/mL
same,EC50,Bacillus subtilis [5],28 µg/mL
same,GI50 at 96 h,[7],800 µM
same,IC50,[15],100 µM
same,logD,[2],-5.82
CCCCCCCCOc1cccc(C(=O)Nc2ccc(F)cc2C(=O)O)c1,EC50,Staphylococcus aureus,3 to 8 µg/mL
same,EC50,Bacillus subtilis [3],3 to 8 µg/mL
same,EC50,[8],3 to 8 µg/mL
same,EC50,Bacillus anthracis,3 to 8 µg/mL
same,EC50,Candida albicans,> 50 µg/mL
CC(C)CCCC(C)CCSc1cc[n+](CC(P(=O)([O-])O)P(=O)(O)O)cc1 (stereo not given),GI50 at 24 h,[1],1000 µM
same,logD,[2],-5.08
CCCCCCCCCCCc1ccc[n+](CC(P(=O)([O-])O)P(=O)(O)O)c1 (stereo not given),GI50 at 24 h,[1],220 µM
same,EC50,Bacillus subtilis [5],2 µg/mL
same,logD,[2],-4.07
CC(C)CCCC(C)CCOc1ccnc(NCC(P(=O)(O)O)P(=O)(O)O)c1 (stereo not given),logD,[2]; read-out: logD,-2.31
CCCCCCCCCCCCCCOc1cccc(O)c1C(=O)O,EC50,Candida albicans,> 50 µg/mL
CCCCCCCCCCOc1ccc[n+](CC(P(=O)([O-])O)P(=O)(O)O)c1 (stereo not given),EC50,Candida albicans,> 50 µg/mL
same,IC50,[19],0.006 to 0.02 µM
O=P([O-])(O)C(C[n+]1ccc(-c2ccc3oc4ccccc4c3c2)cc1)P(=O)(O)O (stereo not given),EC50,Candida albicans,> 50 µg/mL
CCCCCCCCCCOc1cccc(CC(O)(P(=O)(O)O)P(=O)(O)O)c1,IC50,[19],11 µM
same,IC50,[16],550 µM
CC(C)CCCC(C)CCCC(C)CCCC(C)CCOc1ccc[n+](CC(P(=O)([O-])O)P(=O)(O)O)c1 (stereo not given),logD,[2]; read-out: logD,-1.85
CC(C)CCCC(C)CCc1cnc(NCC(P(=O)(O)O)P(=O)(O)O)s1 (stereo not given),logD,[2]; read-out: logD,-2.12
CC(C)CCCC(C)CCCc1ccc[n+](CC(P(=O)([O-])O)P(=O)(O)O)c1 (stereo not given),GI50 at 24 h,[1],460 µM
same,EC50,Bacillus subtilis [4],2.4 µg/mL
same,EC50,Bacillus subtilis [5],1.7 µg/mL
same,logD,[2],-4.71
CC(C)CCCC(C)CCn1cc[n+](CC(P(=O)([O-])O)P(=O)(O)O)c1 (stereo not given),GI50 at 24 h,[1],420 µM
CC(C)CCCC(C)CCSc1ccc[n+](CC(P(=O)([O-])O)P(=O)(O)O)c1 (stereo not given),GI50 at 24 h,[1],510 µM
same,logD,[2],-5.09
CC(C)CCCC(C)CCOc1ccc[n+](CC(O)(P(=O)([O-])O)P(=O)(O)O)c1 (stereo not given),GI50 at 24 h,[1],1100 µM
CC(C)CCCC(C)CCCC(C)CCOc1ccc[n+](CC(P(=O)([O-])O)P(=O)(O)O)c1 (stereo not given),logD,[2]; read-out: logD,-3.48
CC(C)CCCC(C)c1cnc(NCC(P(=O)(O)O)P(=O)(O)O)s1 (stereo not given),logD,[2]; read-out: logD,-2.96
CC(C)CCCC(C)CCc1csc(NCC(P(=O)(O)O)P(=O)(O)O)n1 (stereo not given),logD,[2]; read-out: logD,-2.36
CC(C)CCCC(C)CCCn1cc[n+](CC(P(=O)([O-])O)P(=O)(O)O)c1 (stereo not given),GI50 at 24 h,[1],440 µM
same,logD,[2],-5.65
